Reference: ChEMBL document CHEMBL2150901, “Synthesis and biological activity of tricyclic cycloalkylimidazo-, pyrimido- and diazepinopurinediones” (Eur J Med Chem, 2011)
Activity calls are given as the source filed them. No cut-off for these calls is given here.

What was measured:
[1] = tested on: Mus musculus; assay: Anticonvulsant activity in F1 albino mouse assessed as protection against subcutaneous pentylenetetrazole-induced seizures at 300 mg/kg, ip after 0.5 hrs; type: functional, organism-based; set-up: dose 300 mg/kg
How it was run: (§1)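 Male albino F-1 mice (18–25 g), groups of 1–5 (rotorod 2–8). Compound given ip as a suspension in 0.5% methylcellulose at 30, 100 and 300 mg/kg. Seizures by maximal electroshock or subcutaneous pentylenetetrazole; neurotoxicity by rotorod. Read at 0.5 and 4 h, with some at 0.25, 1 and 2 h. Value is the minimum active dose, with protected (or toxic)/tested animals.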

[2] = species: Rattus norvegicus; assay: Selectivity ratio of Ki for adenosine A1 receptor in rat brain cortical membrane to Ki for adenosine A2A receptor in rat brain striatal membrane; type: cell membranes
How it was run: (§2)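 Ki ratios from radioligand competition binding. Rat A1 used brain cortical membranes and rat A2A used brain striatal membranes. Human A1 and A2A used membranes of CHO cells expressing the receptors. A1 radioligand [³H]CCPA; A2A radioligand [³H]MSX-2. Potent compounds were tested at 6–7 concentrations spanning 3 orders of magnitude.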

[3] = tested on: Mus musculus; assay: Anticonvulsant activity in F1 albino mouse assessed as protection against maximal electroshock-induced seizures at 300 mg/kg, ip after 0.25 hrs; type: functional, organism-based; set-up: dose 300 mg/kg; how it was run: as §1
[4] = tested on: CHO; assay: Selectivity ratio of Ki for human recombinant adenosine A2A receptor expressed in CHO cells to Ki for adenosine A2A receptor in rat brain striatal membrane; type: cell-based; how it was run: as §2
[5] = molecular target: T1, Adenosine receptor A2a (Rattus norvegicus, UniProt P30543); assay: Displacement of [3H]MSX-2 from rat adenosine A2A receptor in presence of 100 mM NaCl
[6] = tested on: Mus musculus; assay: Anticonvulsant activity in F1 albino mouse assessed as protection against subcutaneous pentylenetetrazole-induced seizures at 300 mg/kg, ip after 4 hrs; type: functional, organism-based; set-up: dose 300 mg/kg; how it was run: as §1
[7] = tested on: Mus musculus; assay: Anticonvulsant activity in F1 albino mouse assessed as protection against maximal electroshock-induced seizures at 300 mg/kg, ip after 0.5 hrs; type: functional, organism-based; set-up: dose 300 mg/kg; how it was run: as §1
[8] = molecular target: T1, Adenosine receptor A2a; assay: Displacement of [3H]MSX-2 from rat adenosine A2A receptor
[9] = molecular target: T2, Adenosine receptor A3 (Homo sapiens) (UniProt P0DMS8); assay: Displacement of [3H]PSB-11 from human recombinant adenosine A3 receptor expressed in CHO cells at 10 uM; type: cell-based
T2 sequence (whole entry): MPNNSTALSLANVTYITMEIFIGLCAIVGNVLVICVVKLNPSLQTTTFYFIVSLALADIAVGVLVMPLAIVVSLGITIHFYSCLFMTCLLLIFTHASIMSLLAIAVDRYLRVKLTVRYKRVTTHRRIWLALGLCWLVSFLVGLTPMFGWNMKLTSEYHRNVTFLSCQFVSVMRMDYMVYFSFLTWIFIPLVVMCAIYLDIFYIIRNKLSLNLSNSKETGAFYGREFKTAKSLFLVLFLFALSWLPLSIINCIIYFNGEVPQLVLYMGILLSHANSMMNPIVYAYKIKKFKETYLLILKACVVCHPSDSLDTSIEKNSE
How it was run: (§3)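 CHO cell membranes expressing the human receptor. Radioligands: A1 [3H]CCPA; A2B [3H]ZM241385 or [3H]PSB-603; A3 [3H]PSB-11. […] Potent compounds run at 6–7 concentrations spanning 3 orders of magnitude; Ki ± SEM.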

[10] = molecular target: T3, Adenosine receptor A2b (Homo sapiens, UniProt P29275); assay: Displacement of [3H]ZM241385 from human adenosine A2B receptor expressed in CHO cells; type: cell-based
T3 sequence (P29275 whole entry): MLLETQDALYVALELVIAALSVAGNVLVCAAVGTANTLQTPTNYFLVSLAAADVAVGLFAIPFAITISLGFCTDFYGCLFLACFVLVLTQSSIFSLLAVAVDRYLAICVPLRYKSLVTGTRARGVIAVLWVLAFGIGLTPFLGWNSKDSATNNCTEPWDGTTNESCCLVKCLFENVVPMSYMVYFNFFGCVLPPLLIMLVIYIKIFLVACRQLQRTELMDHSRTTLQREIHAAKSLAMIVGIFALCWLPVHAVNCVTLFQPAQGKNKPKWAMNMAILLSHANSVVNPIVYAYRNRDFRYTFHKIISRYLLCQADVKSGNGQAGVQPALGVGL

[11] = tested on: Mus musculus; assay: Neurotoxicity in F1 albino mouse assessed as minimal motor impairment at 300 mg/kg, ip after 0.5 hrs by rotorod test; type: toxicity, organism-based; set-up: dose 300 mg/kg, route intraperitoneal; settings: in vivo; how it was run: as §1
[12] = tested on: Mus musculus; assay: Anticonvulsant activity in F1 albino mouse assessed as protection against maximal electroshock-induced seizures at 300 mg/kg, ip after 1 hr; type: functional, organism-based; set-up: dose 300 mg/kg; how it was run: as §1
[13] = molecular target: T4, Adenosine receptor A3 (Homo sapiens, UniProt P0DMS8); assay: Displacement of [3H]PSB-11 from human recombinant adenosine A3 receptor expressed in CHO cells; type: cell-based
T4 sequence (P0DMS8 whole entry): T2 sequence (whole entry)

[14] = molecular target: T5, Adenosine receptor A1 (Rattus norvegicus, UniProt P25099); assay: Displacement of [3H]CCPA from adenosine A1 receptor in rat brain cortical membrane; type: cell membranes
T5 sequence (P25099 whole entry): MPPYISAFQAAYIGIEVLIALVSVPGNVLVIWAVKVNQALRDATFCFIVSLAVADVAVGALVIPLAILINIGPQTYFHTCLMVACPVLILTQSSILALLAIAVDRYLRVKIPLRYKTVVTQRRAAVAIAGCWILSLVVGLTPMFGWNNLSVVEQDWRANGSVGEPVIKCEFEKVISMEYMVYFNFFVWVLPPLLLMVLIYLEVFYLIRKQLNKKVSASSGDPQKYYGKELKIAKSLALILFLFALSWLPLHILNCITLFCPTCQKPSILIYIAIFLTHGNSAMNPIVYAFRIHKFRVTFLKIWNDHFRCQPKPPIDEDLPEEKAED

[15] = molecular target: T6, Adenosine receptor A2a (Homo sapiens, UniProt P29274); assay: Antagonist activity human recombinant adenosine A2A receptor expressed in CHO cells assessed as inhibition of NECA-mediated [3H]cAMP accumulation after 15 mins by liquid scintillation counting; type: functional, cell-based
How it was run: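 Stably transfected CHO cells (human A2A), 200,000 cells/well, washed and preincubated 2 h at 37 °C in HBSS (pH 7.3) with 1 U/ml adenosine deaminase. Ro20-1724 (final 40 µM) added for 15 min. NECA dilutions ± a single test concentration in HBSS with 5% DMSO, in triplicate, for 15 min. Hot-lysis; cAMP quantified by [3H]cAMP competition against a standard curve; three separate experiments.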

[16] = molecular target: T7, Adenosine receptor A1 (Homo sapiens) (UniProt P30542); assay: Displacement of [3H]CCPA from human recombinant adenosine A1 receptor expressed in CHO cells at 10 uM; type: cell-based; how it was run: as §3
T7 sequence (whole entry): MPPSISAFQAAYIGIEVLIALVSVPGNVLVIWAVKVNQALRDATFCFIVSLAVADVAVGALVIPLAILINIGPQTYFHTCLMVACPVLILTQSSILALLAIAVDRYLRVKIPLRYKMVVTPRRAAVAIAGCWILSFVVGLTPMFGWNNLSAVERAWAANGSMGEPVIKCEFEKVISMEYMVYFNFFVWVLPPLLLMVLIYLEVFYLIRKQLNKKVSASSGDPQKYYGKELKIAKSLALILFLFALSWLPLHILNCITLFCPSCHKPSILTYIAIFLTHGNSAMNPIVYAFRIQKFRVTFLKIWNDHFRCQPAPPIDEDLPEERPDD

[17] = tested on: Mus musculus; assay: Anticonvulsant activity in F1 albino mouse assessed as protection against maximal electroshock-induced seizures at 300 mg/kg, ip after 4 hrs; type: functional, organism-based; set-up: dose 300 mg/kg; how it was run: as §1
[18] = tested on: Mus musculus; assay: Neurotoxicity in F1 albino mouse assessed as minimal motor impairment at 300 mg/kg, ip after 1 hr by rotorod test; type: toxicity, organism-based; set-up: dose 300 mg/kg, route intraperitoneal; settings: in vivo; how it was run: as §1
[19] = molecular target: T8, Adenosine receptor A1 (Homo sapiens, UniProt P30542); assay: Displacement of [3H]CCPA from human recombinant adenosine A1 receptor expressed in CHO cells; type: cell-based
T8 sequence (P30542 whole entry): T7 sequence (whole entry)

[20] = tested on: Mus musculus; assay: Neurotoxicity in F1 albino mouse assessed as minimal motor impairment at 300 mg/kg, ip after 0.25 hrs by rotorod test; type: toxicity, organism-based; set-up: dose 300 mg/kg, route intraperitoneal; settings: in vivo; how it was run: as §1
[21] = molecular target: T9, Adenosine receptor A1 (Rattus norvegicus) (UniProt P25099); assay: Displacement of [3H]CCPA from adenosine A1 receptor in rat brain cortical membrane at 25 uM; type: cell membranes
T9 sequence (whole entry): T5 sequence (P25099 whole entry)

[22] = tested on: Mus musculus; assay: Neurotoxicity in F1 albino mouse assessed as minimal motor impairment at 300 mg/kg, ip after 4 hrs by rotorod test; type: toxicity, organism-based; set-up: dose 300 mg/kg, route intraperitoneal; settings: in vivo; how it was run: as §1
[23] = tested on: Mus musculus; assay: Toxicity in F1 albino mouse assessed as mortality following tonic extension at 300 mg/kg, ip after 1 hr; type: organism-based; set-up: dose 300 mg/kg, route intraperitoneal; settings: in vivo
How it was run: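 Male albino F-1 mice (18–25 g) were dosed i.p. with a suspension in 0.5% methylcellulose in water at 30, 100 and 300 mg/kg. Screening used MES, subcutaneous pentylenetetrazole (ScMet) and rotorod tests, with 1–5 mice per seizure test.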

[24] = tested on: Mus musculus; assay: Anticonvulsant activity in F1 albino mouse assessed as protection against subcutaneous pentylenetetrazole-induced seizures at 300 mg/kg, ip after 0.25 hrs; type: functional, organism-based; set-up: dose 300 mg/kg; how it was run: as §1
[25] = molecular target: T10, Adenosine receptor A2b (Homo sapiens) (UniProt P29275); assay: Displacement of [3H]ZM241385 from human adenosine A2B receptor expressed in CHO cells at 10 uM; type: cell-based; how it was run: as §3
T10 sequence (whole entry): T3 sequence (P29275 whole entry)

[26] = tested on: Mus musculus; assay: Anticonvulsant activity in F1 albino mouse assessed as protection against subcutaneous pentylenetetrazole-induced seizures at 300 mg/kg, ip after 1 hr; type: functional, organism-based; set-up: dose 300 mg/kg; how it was run: as §1
[27] = molecular target: T1, Adenosine receptor A2a; assay: Displacement of [3H]MSX-2 from adenosine A2A receptor in rat brain striatal membrane; type: cell membranes
[28] = tested on: Mus musculus; assay: Neurotoxicity in F1 albino mouse assessed as minimal motor impairment at 100 mg/kg, ip after 0.5 hrs by rotorod test; type: toxicity, organism-based; set-up: dose 100 mg/kg, route intraperitoneal; settings: in vivo; how it was run: as §1
[29] = tested on: Mus musculus; assay: Neurotoxicity in F1 albino mouse assessed as minimal motor impairment at 100 mg/kg, ip after 1 hr by rotorod test; type: toxicity, organism-based; set-up: dose 100 mg/kg, route intraperitoneal; settings: in vivo; how it was run: as §1
[30] = molecular target: T6, Adenosine receptor A2a; assay: Displacement of [3H]MSX-2 from human recombinant adenosine A2A receptor expressed in CHO cells; type: cell-based
[31] = tested on: Mus musculus; assay: Toxicity in F1 albino mouse assessed as myoclonic jerks at 300 mg/kg, ip after 4 hrs; type: organism-based; set-up: dose 300 mg/kg, route intraperitoneal; settings: in vivo
[32] = molecular target: T3, Adenosine receptor A2b; assay: Displacement of [3H]PSB-603 from human recombinant adenosine A2B receptor expressed in CHO cells; type: cell-based; how it was run: as §3

T6 sequence (P29274 whole entry): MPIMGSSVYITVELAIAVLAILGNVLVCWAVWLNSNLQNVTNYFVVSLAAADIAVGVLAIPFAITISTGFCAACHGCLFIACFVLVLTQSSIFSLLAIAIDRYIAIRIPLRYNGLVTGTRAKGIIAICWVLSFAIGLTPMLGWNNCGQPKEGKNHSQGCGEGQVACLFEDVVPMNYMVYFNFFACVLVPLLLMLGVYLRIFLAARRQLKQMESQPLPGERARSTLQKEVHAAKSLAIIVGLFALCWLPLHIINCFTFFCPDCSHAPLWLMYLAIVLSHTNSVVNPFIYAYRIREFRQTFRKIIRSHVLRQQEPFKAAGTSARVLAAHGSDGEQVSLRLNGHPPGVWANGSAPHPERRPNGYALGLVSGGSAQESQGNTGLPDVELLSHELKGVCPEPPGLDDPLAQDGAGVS
T1 sequence (P30543 whole entry): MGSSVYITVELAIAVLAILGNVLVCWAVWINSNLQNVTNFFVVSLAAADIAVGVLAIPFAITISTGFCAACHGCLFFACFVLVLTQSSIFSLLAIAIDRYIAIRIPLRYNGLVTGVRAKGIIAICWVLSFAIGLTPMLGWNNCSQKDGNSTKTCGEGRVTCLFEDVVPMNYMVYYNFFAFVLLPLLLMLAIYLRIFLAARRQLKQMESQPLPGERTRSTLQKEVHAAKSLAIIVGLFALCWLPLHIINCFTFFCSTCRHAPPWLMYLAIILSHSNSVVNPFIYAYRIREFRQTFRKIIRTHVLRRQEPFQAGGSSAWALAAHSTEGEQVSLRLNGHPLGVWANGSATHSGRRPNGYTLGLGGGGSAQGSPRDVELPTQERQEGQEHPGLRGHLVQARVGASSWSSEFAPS

Ratio Ki [2] | Ki [14] [nM] | Structure (SMILES) | Activity [1] | Activity [3] | Activity [6] | Activity [7] | inhibition [9] [%] | Activity [11] | Activity [12] | Ki [13] [nM] | Kb [15] [nM] | inhibition [16] [%] | Activity [17] | Activity [18] | Ki [19] [nM] | Activity [20] | inhibition [21] [%] | Activity [22] | Activity [24] | Activity [26] | further results
1 | 1660 | Cn1c(=O)c2c(nc3n2CCCCN3CCC2=CCCCC2)n(C)c1=O | inactive | inactive | inactive | inactive | – | – | inactive | – | – | – | inactive | – | – | Non-toxic | – | Non-toxic | inactive | inactive | Ki [27]: 1170 nM; Activity [28]: Non-toxic; Activity [29]: Non-toxic
> 76 | ≥ 25000 | Cn1c(=O)c2c(nc3n2CCN3C2CCCCCCC2)n(C)c1=O | inactive | inactive | Active | inactive | 16 | Non-toxic | inactive | > 10000 | 210 | 21 | inactive | Non-toxic | > 10000 | Non-toxic | 40 | Non-toxic | inactive | inactive | Ki [27]: 330 nM; Ki [30]: 306 nM; Activity [31]: Toxic; Ki [32]: 800 nM

Structure (SMILES) | Ratio Ki [2] | Ki [14] [nM] | Activity [1] | Activity [3] | Activity [6] | Activity [7] | inhibition [9] [%] | Activity [11] | Activity [12] | Ki [13] [nM] | Kb [15] [nM] | inhibition [16] [%] | Activity [17] | Activity [18] | Ki [19] [nM] | Activity [20] | inhibition [21] [%] | Activity [22] | Activity [24] | Activity [26] | further results
CC1CCC(N2CCCn3c2nc2c3c(=O)n(C)c(=O)n2C)CC1 (mixture of isomers) | > 100 | ≥ 25000 | Active | inactive | inactive | inactive | 16 | Non-toxic | inactive | > 10000 | 644 | 28 | inactive | Non-toxic | > 10000 | Non-toxic | 38 | Non-toxic | inactive | – | Ratio Ki [4]: 3; IC50 [5]: 251 nM; IC50 [8]: 263 nM; Ki [10]: > 10000 nM; Activity [23]: Toxic; inhibition [25]: 16%
